We go through 16 molecules from PubChem BioAssay.

Assay [1] is described as follows: reducers of endogenous Her2 protein level, primary screen, SKBR3 breast tumor cells, AlphaScreen, ATP viability (AID 461;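 active = Her2 level under about 52% in both replicate screens, with viability over 70% of control, limit read from the data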;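 as to Her2 level: lower value means less Her2 protein in the cells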;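 as to viability: percent of carrier control wells set as 100% viability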). Conditions: 18-24 h, measured here: SKBR3 viability, ATP luminescence, at 10 µM.
Assay [2] concerns the target Receptor tyrosine-protein kinase erbB-2 (Homo sapiens) (UniProt P04626). The description is as above. The conditions noted are these: 18-24 h, at 10 µM, stronger effect = lower value.
A short description of assay [3]: SK-BR-3 cell growth inhibitors, pilot screen, 24 h, human (AID 572;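 active = viability at or below 10% of carrier control in both of two separate runs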;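 also: compound exposure lasted between 18 and 24 h rather than exactly 24 h; 100% = carrier-treated control wells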). Conditions: SK-BR-3 viability, CellTiter-Glo luminescence, at 10 µM, stronger effect = lower value. (In general: In ATP-based viability assays light output follows the ATP content of the culture.)
Assay [4] in a line: HUVEC growth inhibition – cell-based, human, primary screen (AID 575;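 active = viability at or below 30% in both replicate assays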;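 also: 100% = median of untreated cell wells with 0.1% DMSO on each plate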). The conditions noted are these: HUVEC proliferation, CellTiter-Glo luminescence, 72 h; at 10 µM; stronger effect = lower value. The gist of the method: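 Material: primary human umbilical vein endothelial cells / Schedule: 72 h exposure, 37 °C, 5% CO2, 30 min RT equilibration / Signal: ATP-based CellTiter-Glo luminescent read / Read-out basis: percent of median DMSO-control luminescence / Control set: 32 DMSO-only cell-control wells (high), 32 MePR drug-control wells (low) per plate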

Assay [5] in a line: growth inhibitors of H69AR lung tumor, primary screen, human, duplicate replicates (AID 580;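 active = viability at or under a set limit in both replicates, limit being median viability minus 3 SD, cut at about 48% in these data, passing the limit was not always enough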;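 also: 100% = mean luminescence of untreated wells and 0% = no signal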). The conditions noted are these: H69AR lung tumor cells viability, ATP luminescence, 72 h; at 10 µM; stronger effect = lower value.
Assay [6] can be described thus: reversal of MRP1-mediated doxorubicin resistance, pilot screen, H69AR cells, doxorubicin co-treatment (AID 601;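 active = viability loss from added drug above about 55%, and viability with drug at most 40%, in both replicates, limit read from the data, passing the limit was not always enough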). Conditions: CellTiter-Glo, 72 h, at 10 µM; for differential viability (reversal): stronger effect = higher value.
The nature of assay [7]: 384-well plate pilot, post-Golgi transport modulator project, inhibition of yeast transport mutant growth (AID 636; in the data active = inhibition above about 31%). The conditions noted are these: absorbance 615 nm, about 18 h, stronger effect = higher value.
The nature of assay [8]: growth suppression of yeast trafficking mutant, preliminary HTS, modulators of trafficking downstream of Golgi apparatus project, 1536-format plate, OD 615 nm (AID 637). Conditions: yeast transport mutant growth, absorbance 615 nm, 18 h; stronger effect = higher value.
Where [9] appears, read: H69AR cells + 2 uM doxorubicin, measured here: viability with 2 uM doxorubicin, stronger effect = lower value.
[10] abbreviates: H69AR cells, compound alone cytotoxicity.

Calls of active or inactive are those of the source. Rule as the data show it, unless noted: active = inhibition above about 30%; inactive = the rest.

For orientation: viability means a read-out of living cells in per cent, often relative to untreated cells. One may read the inhibition as the drop in the measured response relative to a control, in per cent.

Sequence of Receptor tyrosine-protein kinase erbB-2 (Homo sapiens) (P04626 whole entry, looked up): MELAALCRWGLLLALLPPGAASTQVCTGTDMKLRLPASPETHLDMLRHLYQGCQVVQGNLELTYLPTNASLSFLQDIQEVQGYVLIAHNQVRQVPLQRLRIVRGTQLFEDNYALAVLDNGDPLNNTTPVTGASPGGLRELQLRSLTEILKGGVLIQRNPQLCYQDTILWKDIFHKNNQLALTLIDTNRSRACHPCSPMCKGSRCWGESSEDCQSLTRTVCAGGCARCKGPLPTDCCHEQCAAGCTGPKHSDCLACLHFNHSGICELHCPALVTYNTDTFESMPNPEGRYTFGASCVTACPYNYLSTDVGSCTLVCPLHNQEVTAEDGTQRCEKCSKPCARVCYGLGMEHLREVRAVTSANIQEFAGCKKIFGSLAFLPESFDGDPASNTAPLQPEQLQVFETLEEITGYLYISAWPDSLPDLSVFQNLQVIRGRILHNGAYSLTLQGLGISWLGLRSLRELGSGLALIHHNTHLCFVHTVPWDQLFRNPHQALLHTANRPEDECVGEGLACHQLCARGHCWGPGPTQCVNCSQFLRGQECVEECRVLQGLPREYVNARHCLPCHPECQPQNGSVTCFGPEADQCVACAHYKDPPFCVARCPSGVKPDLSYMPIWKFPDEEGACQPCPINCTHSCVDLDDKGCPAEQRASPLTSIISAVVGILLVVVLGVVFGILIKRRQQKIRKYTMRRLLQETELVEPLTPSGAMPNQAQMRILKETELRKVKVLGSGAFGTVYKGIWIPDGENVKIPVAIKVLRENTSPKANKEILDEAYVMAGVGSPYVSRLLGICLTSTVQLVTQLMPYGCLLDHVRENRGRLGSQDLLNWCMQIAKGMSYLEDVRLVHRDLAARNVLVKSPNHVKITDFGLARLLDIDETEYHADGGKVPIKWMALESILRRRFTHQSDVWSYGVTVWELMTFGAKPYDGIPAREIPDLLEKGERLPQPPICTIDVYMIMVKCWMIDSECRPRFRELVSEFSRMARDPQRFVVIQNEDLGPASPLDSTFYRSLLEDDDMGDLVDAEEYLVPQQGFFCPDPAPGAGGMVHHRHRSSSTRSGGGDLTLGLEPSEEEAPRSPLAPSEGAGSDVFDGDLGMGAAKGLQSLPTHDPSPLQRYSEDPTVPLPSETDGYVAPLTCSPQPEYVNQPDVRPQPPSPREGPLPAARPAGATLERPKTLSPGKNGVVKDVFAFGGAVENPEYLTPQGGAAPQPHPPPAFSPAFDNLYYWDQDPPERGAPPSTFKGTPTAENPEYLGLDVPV

For the molecule `CCn1c(C)cc(=S)c2ccccc21`, the viability was 114% in assay [1]; 114% (inactive) in assay [3]; 98.6% (inactive) in assay [4]; 91.2% (inactive) in assay [5]; 87.3% in assay [6] (setting [9]); 91.2% in assay [6] (setting [10]). For the same molecule, the Her2 level in assay [2] is 99.5% (inactive). The differential viability (reversal) in assay [6] (H69AR cells + 2 uM doxorubicin) is 3.92% (inactive). Further, the inhibition in assay [7] was 1.22% (inactive); in assay [8] it was -3.65% (inactive).

For the molecule `O=C(C1CCCN(S(=O)(=O)c2ccc(Br)s2)C1)N1CCCCCC1` (stereo not given), the viability in assay [1] is 83.5%; in assay [3], 83.5% (inactive); in assay [4], 98.4% (inactive); in assay [5], 98.1% (inactive); in assay [6] (setting [9]), 88.2%; in assay [6] (setting [10]) it was 98.1%. Further, the Her2 level in assay [2] was 95% (inactive). In addition, the differential viability (reversal) in assay [6] (H69AR cells + 2 uM doxorubicin) was 9.84% (inactive). Further, the figures for the inhibition in assay [7] and in assay [8] were -3.16% (inactive) and -3.5% (inactive), respectively.

Turning to `c1ccc(-c2ccccc2OCCn2cncn2)cc1`, the viability was 93% in assay [1]; 93% (inactive) in assay [3]; 104% (inactive) in assay [4]; 99.8% (inactive) in assay [5]; 83.9% in assay [6] (setting [9]); 99.8% in assay [6] (setting [10]). Further, the Her2 level in assay [2] was 79% (inactive). Further, in assay [6] (H69AR cells + 2 uM doxorubicin), the differential viability (reversal) was 15.9% (inactive). Besides, the figures for the inhibition in assay [7] and in assay [8] were -5.41% (inactive) and 0.98% (inactive), respectively.

For the molecule `CCCCOc1ccc(-c2nnc(N)s2)cc1`, the viability in assay [1] was 85.5%; in assay [3] it was 85.5% (inactive); in assay [4], 93.3% (inactive); in assay [5], 98.5% (inactive); in assay [6] (setting [9]), 85.9%; in assay [6] (setting [10]), 98.5%. Also, the Her2 level in assay [2] was 98% (inactive). Moreover, in assay [6] (H69AR cells + 2 uM doxorubicin), the differential viability (reversal) is 12.6% (inactive). In addition, the inhibition is 3.33% (inactive) in assay [7] and 1.15% (inactive) in assay [8].

For `COCCNc1nc(C(C)(C)C)nc2c1nnn2Cc1ccccc1Cl`, the viability in assay [1] was 87%; in assay [3] it was 87% (inactive); in assay [4] it was 119% (inactive); in assay [5], 96.1% (inactive); in assay [6] (setting [9]), 94.4%; in assay [6] (setting [10]), 96.1%. Besides, the Her2 level in assay [2] was 86.5% (inactive). The differential viability (reversal) in assay [6] (H69AR cells + 2 uM doxorubicin) is 1.67% (inactive). The inhibition was -0.66% (inactive) in assay [7] and -3.33% (inactive) in assay [8].

Turning to `COCCCNC(=O)C(Cc1ccccc1)NS(=O)(=O)c1ccc2c(c1)c(=O)n(C)c(=O)n2C` (stereo not given), the viability is 101% in assay [1]; 101% (inactive) in assay [3]; 96.8% (inactive) in assay [4]; 89.2% (inactive) in assay [5]; 85.9% in assay [6] (setting [9]); 89.2% in assay [6] (setting [10]). Besides, the Her2 level in assay [2] was 95.5% (inactive). The differential viability (reversal) in assay [6] (H69AR cells + 2 uM doxorubicin) is 3.26% (inactive). The inhibition in assay [7] is -2.63% (inactive); in assay [8], -3.97% (inactive).

On to `COCCn1nnnc1C(c1cccs1)N1CCN(c2cc(C)ccc2C)CC1` (stereo not given), for which the viability in assay [1] was 107%; in assay [3], 107% (inactive); in assay [4] it was 84.8% (inactive); in assay [5] it was 92.5% (inactive); in assay [6] (setting [9]), 90.1%; in assay [6] (setting [10]), 92.5%. Further, in assay [2], the Her2 level is 84.5% (inactive). Further, the differential viability (reversal) in assay [6] (H69AR cells + 2 uM doxorubicin) was 2.44% (inactive). For the same molecule, the inhibition in assay [7] is 1.3% (inactive); in assay [8], 1.27% (inactive).

For the molecule `CCOC(=O)C1=C(O)CCn2c1nc1ccccc12`, the viability in assay [1] is 122%; in assay [3], 122% (inactive); in assay [4], 101% (inactive); in assay [5], 101% (inactive); in assay [6] (setting [9]), 83.6%; in assay [6] (setting [10]), 101%. Also, the Her2 level in assay [2] was 116% (inactive). Also, the differential viability (reversal) in assay [6] (H69AR cells + 2 uM doxorubicin) was 17.7% (inactive). In addition, the inhibition in assay [7] was -8.9% (inactive); in assay [8] it was 0% (inactive).

Consider `Cc1cc(=O)n(C)c(=O)n1CCCNc1ccccc1`, for which the viability in assay [1] was 82%; in assay [3], 82% (inactive); in assay [4], 83.7% (inactive); in assay [5], 99.9% (inactive); in assay [6] (setting [9]), 88.5%; in assay [6] (setting [10]), 99.9%. Besides, in assay [2], the Her2 level is 115% (inactive). In assay [6] (H69AR cells + 2 uM doxorubicin), the differential viability (reversal) is 11.4% (inactive). Moreover, the inhibition in assay [7] was 0% (inactive); in assay [8], -5% (inactive).

As for `COc1ccc(N2C(N)=C(C#N)C(c3cccnc3)C3=C2CC(C)(C)CC3=O)cc1` (stereo not given), the viability is 106% in assay [1]; 106% (inactive) in assay [3]; 79.5% (inactive) in assay [4]; 20.6% (active) in assay [5]; 23.6% in assay [6] (setting [9]); 20.6% in assay [6] (setting [10]). In assay [2], the Her2 level is 90% (inactive). The differential viability (reversal) in assay [6] (H69AR cells + 2 uM doxorubicin) was -3% (inactive). Further, the results for the inhibition in assay [7] and in assay [8] were -8.9% (inactive) and 0.32% (inactive), respectively.

As for `N#Cc1ccccc1NC(=O)CSc1nnc(-c2ccccc2)n1-c1ccccc1`, the viability was 81.5% in assay [1]; 81.5% (inactive) in assay [3]; 102% (inactive) in assay [4]; 30.3% (active) in assay [5]; 93.8% in assay [6] (setting [9]); 30.3% in assay [6] (setting [10]). Further, the Her2 level in assay [2] was 83% (inactive). Besides, the differential viability (reversal) in assay [6] (H69AR cells + 2 uM doxorubicin) was -63.4% (inactive). Also, the inhibition is 1.49% (inactive) in assay [7] and -0.32% (inactive) in assay [8].

For `O=C(O)CCNc1ccc2c(c1)OCCO2`, the viability was 97.5% in assay [1]; 97.5% (inactive) in assay [3]; 109% (inactive) in assay [4]; 86.9% (inactive) in assay [5]; 79.6% in assay [6] (setting [9]); 86.9% in assay [6] (setting [10]). Also, the Her2 level in assay [2] is 86.5% (inactive). Also, the differential viability (reversal) in assay [6] (H69AR cells + 2 uM doxorubicin) was 7.24% (inactive). Besides, the inhibition was -5.14% (inactive) in assay [7] and -2.67% (inactive) in assay [8].

Consider `O=c1oc2ccccc2c(O)c1C=NCc1ccccn1`, for which the viability in assay [1] is 88%; in assay [3] it was 88% (inactive); in assay [4], 67.6% (inactive); in assay [5], 76.8% (inactive); in assay [6] (setting [9]), 87.3%; in assay [6] (setting [10]), 76.8%. In addition, in assay [2], the Her2 level is 93.5% (inactive). In addition, in assay [6] (H69AR cells + 2 uM doxorubicin), the differential viability (reversal) was -10.5% (inactive). The inhibition is -8.11% (inactive) in assay [7] and -5.57% (inactive) in assay [8].

Regarding `CC(=O)Nc1ccc(OCC(O)CN2CCN(c3cccc(Cl)c3)CC2)cc1` (stereo not given), the viability is 76.5% in assay [1]; 76.5% (inactive) in assay [3]; 79.5% (inactive) in assay [4]; 88.4% (inactive) in assay [5]; 81.5% in assay [6] (setting [9]); 88.4% in assay [6] (setting [10]). Further, the Her2 level in assay [2] was 82% (inactive). Moreover, the differential viability (reversal) in assay [6] (H69AR cells + 2 uM doxorubicin) is 6.8% (inactive). The figures for the inhibition in assay [7] and in assay [8] were -7.84% (inactive) and 5.74% (inactive), respectively.

Regarding `Cc1cccc(-n2c(O)c(C=Nc3ccccc3N)c(=O)[nH]c2=O)c1`, the viability was 108% in assay [1]; 108% (inactive) in assay [3]; 88.2% (inactive) in assay [4]; 10.1% (active) in assay [5]; 38.3% in assay [6] (setting [9]); 10.1% in assay [6] (setting [10]). Also, the Her2 level in assay [2] is 94.5% (inactive). In addition, the differential viability (reversal) in assay [6] (H69AR cells + 2 uM doxorubicin) was -28.2% (inactive). Besides, the inhibition in assay [7] was -5.19% (inactive); in assay [8], -0.16% (inactive).

As to `CCOC(=O)C1CCCN(c2c(NCc3ccco3)c(=O)c2=O)C1` (stereo not given), the viability in assay [1] is 94%; in assay [3] it was 94% (inactive); in assay [4], 83.3% (inactive); in assay [5], 94.3% (inactive); in assay [6] (setting [9]), 82.6%; in assay [6] (setting [10]), 94.3%. Moreover, the Her2 level in assay [2] is 108% (inactive). In addition, the differential viability (reversal) in assay [6] (H69AR cells + 2 uM doxorubicin) was 11.7% (inactive). Besides, the results for the inhibition in assay [7] and in assay [8] were 2% (inactive) and -6.07% (inactive), respectively.
